Bioassay records: PubChem BioAssay, several laboratories
FID counter = compounds displacing fluorescent DNA intercalator, primary screen, artefact control for HCV NS3 helicase inhibitor project, biochemical, FID fluorescence | DNA fluorescent intercalator displacement | inhibition, % at 7.9 µM | hit rate 0.17% among 290,000; in the data active = inhibition above about 37%;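 also: higher means more ethidium bromide displaced from hairpin DNA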
TMEM16A inh = TMEM16A chloride channel inhibitors, primary screen, cell-based, HTS; normalized B-score (activity score, 25-100; higher = stronger inhibition) at 10 µM; Anoctamin-1 (Mus musculus), Q8BHY3; HEK293 TMEM16A/YFP iodide influx fluorescence, ionomycin; hit rate 1.2% among 310,000;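 active = ratio plate-corrected score three or more library SD toward inhibition, starting fluorescence score within five deviations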;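 also: score derived from kinetic fluorescence span divided by baseline fluorescence per well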
Kir21 block = inhibitors of mouse Kir2.1 inward-rectifier potassium channel; HEK293-Kir2.1, FluxOR thallium flux fluorescence; hits give low values; B-score at 10 µM; hit rate 0.85% among 310,000; AID 1672, 2009;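 active = fluorescence ratio B-score at or below minus 3 SD of library scores, with starting-brightness B-score within 2 SD, cut at about -4.2 in these data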;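 also: channel flux triggered by added potassium and thallium sulfate stimulus; B-score of peak minus minimum fluorescence over baseline after thallium stimulus; more negative B-score means stronger Kir2.1 block with less thallium influx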
SR-BI HDL uptake = inhibitors of SR-BI mediated HDL lipid uptake, primary screen, ldlA[mSR-BI] cells, fluorescence, single point. AID 488896, 2010. ldlA[mSR-BI] CHO cells, DiI-HDL uptake fluorescence, 3 h. hit rate 0.96% among 320,000. Scavenger receptor class B member 1 (Mus musculus), Q61009. inhibition, % at 12.5 µM;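 active = mean replicate inhibition of at least 70% and a set share of replicates each scoring 70 or more; inconclusive = meets just one of the two criteria; inactive = fails both criteria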
Target sequence (Q61009 whole entry, looked up): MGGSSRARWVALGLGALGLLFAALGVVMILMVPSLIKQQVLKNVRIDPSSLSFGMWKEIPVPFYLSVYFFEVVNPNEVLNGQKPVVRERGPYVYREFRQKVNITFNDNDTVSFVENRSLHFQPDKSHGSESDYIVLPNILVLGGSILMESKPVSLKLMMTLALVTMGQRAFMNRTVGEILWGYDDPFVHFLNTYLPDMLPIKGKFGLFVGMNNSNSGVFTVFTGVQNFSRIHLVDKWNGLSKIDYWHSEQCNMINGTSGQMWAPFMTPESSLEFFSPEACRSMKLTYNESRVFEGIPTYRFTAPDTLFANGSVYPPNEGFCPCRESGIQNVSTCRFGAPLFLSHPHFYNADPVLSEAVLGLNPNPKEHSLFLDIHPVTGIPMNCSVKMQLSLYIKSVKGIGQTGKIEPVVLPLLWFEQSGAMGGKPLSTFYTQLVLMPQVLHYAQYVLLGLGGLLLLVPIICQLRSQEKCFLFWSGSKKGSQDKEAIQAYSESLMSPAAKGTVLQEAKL
SR-BI uptake up = activators of SR-BI mediated DiI-HDL uptake, primary screen, ldlA[mSR-BI] CHO cells, DiI fluorescence | 3 h; 100 = double the neutral-control signal | activation, % at 12.5 µM | hit rate 0.096% among 320,000 | AID 504775, 2011;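 active = mean replicate activation of at least 60% and every replicate at or above 60%; inconclusive = mean or all-replicate condition met, but not both; inactive = mean below 60% and not all replicates reaching 60%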
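System: CHO ldlA[mSR-BI] cells / Medium: HEPES-buffered (25 mM, pH 7.4) F12 plus 0.5% BSA / Probe or stimulus: labelled HDL, 10 µg/mL / Doses: single compound concentration, delivered by pin transfer / Schedule: 3 h, 37 °C / Measured by: DiI fluorescence, bottom read / Measure: cell-associated DiI fluorescence as measure of HDL uptake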
ANO1 activ = TMEM16A chloride channel activators or potentiators, primary screen, cell-based, HTS; hit rate 0.3% among 340,000; Anoctamin-1 (Mus musculus), Q8BHY3; B-score at 10 µM; HEK293 TMEM16A/YFP-H148Q/I152L, iodide quench fluorescence; hits give low values;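 active = fluorescence-ratio B-score plate-corrected deviation score at least 3 library SD below zero, with starting fluorescence score within 5 deviations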;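 also: channel opened by trigger with iodide after compound preincubation; score built on the fluorescence ratio of max minus min over baseline; more negative score means more quench and so TMEM16A activation or potentiation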
TMEM16A reconf = TMEM16A chloride channel inhibitors, confirmation, cell-based, re-confirmation; shares compounds with TMEM16A inh; HEK293 TMEM16A/YFP-H148Q, iodide quench fluorescence; ionomycin added to raise cell calcium; inhibition, % at 10 µM; hit rate 39% among 2,300; AID 652189, 2013;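 active = mean duplicate percent inhibition, scaled so buffer wells are 0 and the reference blocker 100, over three buffer SD above buffer mean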
HEK293 Ca mobil = calcium mobilization in TMEM16A/YFP HEK293 cells, confirmation, counter-screen for TMEM16A inhibitor project | Fluo4 calcium mobilization | calcium response (% of ionomycin), % at 10 µM | hit rate 2% among 2,300 | AID 652231, 2013 | shares compounds with TMEM16A inh;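 active = duplicate-averaged calcium signal over 20% of the ionomycin maximum, relative to buffer baseline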;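 also: each well's signal is peak minus trough fluorescence divided by its pre-addition baseline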
Parental YFP cnt = iodide YFP quench changes in parental YFP-HEK293, counter-screen for TMEM16A inhibitor project, cell-based; shares compounds with TMEM16A inh; YFP ratio F(max-min)/F0 at 10 µM; AID 652233, 2013; 2,300 tested, under 10 active; ionomycin;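 active = yellow fluorescent protein signal ratio exceeding the buffer control mean by over 5 SD of those controls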;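 also: ratio is mean of duplicate wells from kinetic YFP trace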
ClC-1 rat inh = ClC-1 chloride channel inhibition, selectivity assay for TMEM16A inhibitor project, cell-based, voltage-dependent ClC-1. shares compounds with TMEM16A inh. CHO ClC-1-YFP, iodide influx fluorescence quench; iodide control reads 0, buffer control 100. ratio percent, % at 10 µM. 2,300 tested, under 10 active. AID 652236, 2013;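 active = duplicate-mean ratio percent above the mean of iodide-only control wells, which defines zero, plus 5 of their SD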;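 also: higher percent means stronger block of ClC-1 iodide influx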
Each line names hits and unclear results; the compound was inactive in the other large screens (follow-up assays come after a bar, where shown). This is a sample that favours compounds with a hit; in the whole collection about 3% have one here.

Cc1ccc(C)c(OCCC(=O)OCC(=O)Nc2ccc(C)c(S(=O)(=O)N3CCCCC3)c2)c1	TMEM16A inh 25 (no result: FID counter) | TMEM16A reconf inactive | HEK293 Ca mobil inactive | Parental YFP cnt inactive | ClC-1 rat inh inactive
CCCCOc1ccccc1C(=O)N(Cc1ccc(C)o1)C1CCS(=O)(=O)C1 (stereo unspecified)	none
CC1CCN(c2ccc(S(=O)(=O)N3CCC(C)CC3)cc2N)CC1	TMEM16A inh 25 | TMEM16A reconf 30% | HEK293 Ca mobil inactive | Parental YFP cnt inactive | ClC-1 rat inh inactive
O=c1c(Cc2ccccc2)c(O)c2cccc3c4c(n1c23)CCCC4	TMEM16A inh 25 | TMEM16A reconf 41.0% | HEK293 Ca mobil inactive | Parental YFP cnt inactive | ClC-1 rat inh inactive
CCCCNC(=O)N1CCOCCOCCN(C(=O)NCCCC)CCOCCOCC1	none
Cc1cc(C)c(C#N)c(N2CCN(CCOc3ccc(Cl)cc3)CC2)n1	TMEM16A inh 25 | TMEM16A reconf inactive | HEK293 Ca mobil inactive | Parental YFP cnt inactive | ClC-1 rat inh inactive
COc1ccccc1CNC(=O)CC(C)C	none
Cc1c(C(=O)N2CCCCC2)oc2ccc(S(=O)(=O)N3CC(C)CC(C)C3)cc12 (stereo unspecified)	TMEM16A inh 25 | TMEM16A reconf 21% | HEK293 Ca mobil inactive | Parental YFP cnt inactive | ClC-1 rat inh inactive
COc1ccc(C2CC(c3ccccc3)=NN2S(=O)(=O)c2ccccc2)cc1 (stereo unspecified)	none (no result: SR-BI HDL uptake, SR-BI uptake up) | TMEM16A reconf 55% | HEK293 Ca mobil inactive | Parental YFP cnt inactive | ClC-1 rat inh inactive
Cc1ccccc1C(=O)NNC(=S)NC(=O)COc1ccccc1	TMEM16A inh 25 | TMEM16A reconf 34% | HEK293 Ca mobil 80% | Parental YFP cnt inactive | ClC-1 rat inh inactive
COc1ccc(NS(=O)(=O)Cc2ccccc2)cc1OC	none
c1ccc(CN2CCC(CNc3ncnc4ccccc34)C2)cc1 (stereo unspecified)	none (no result: FID counter, TMEM16A inh, Kir21 block)
CCC(=O)Nc1ccc(Cl)c(NC(=O)c2ccccc2OC)c1	none
Nc1ccc(CCS(N)(=O)=O)cc1	TMEM16A inh 25 | TMEM16A reconf inactive | HEK293 Ca mobil inactive | Parental YFP cnt inactive | ClC-1 rat inh inactive
COc1ccc(Br)cc1/C=C/C(=O)OCC(=O)NCCc1ccc(S(N)(=O)=O)cc1	none (no result: FID counter, TMEM16A inh, Kir21 block)
Cc1cccc(C)c1OCc1cc(C(=O)N(Cc2c(C)nn(C)c2C)C2CC2)no1	TMEM16A inh 25 | TMEM16A reconf 22% | HEK293 Ca mobil inactive | Parental YFP cnt inactive | ClC-1 rat inh inactive
COc1ccc(CN(C)C(=O)Cn2cnc3c(OCc4ccccc4)ncnc32)cc1OC	none (no result: FID counter, TMEM16A inh, Kir21 block)
CCN(CC)C(=O)C1CCCN(c2ccc([N+](=O)[O-])cc2/C=N/NC(=O)c2cccc(Br)c2)C1 (stereo unspecified)	TMEM16A inh 100 (no result: SR-BI uptake up) | TMEM16A reconf inactive | HEK293 Ca mobil inactive | Parental YFP cnt inactive | ClC-1 rat inh inactive
O=C(NC1=NCCS1)c1ccc(Cl)c(S(=O)(=O)N2CCCC2)c1	TMEM16A inh 25 | TMEM16A reconf inactive | HEK293 Ca mobil inactive | Parental YFP cnt inactive | ClC-1 rat inh inactive
Cc1nc2ccc(NC(=O)c3sccc3C)cc2s1	TMEM16A inh 25 | TMEM16A reconf inactive | HEK293 Ca mobil inactive | Parental YFP cnt inactive | ClC-1 rat inh inactive
COc1ccc(Cc2nc(-c3ccc(-n4cccc4)cc3)no2)cc1OC	TMEM16A inh 100 | TMEM16A reconf inactive | HEK293 Ca mobil inactive | Parental YFP cnt inactive | ClC-1 rat inh inactive
COc1cc(C(=O)Oc2cccc(Nc3ncnc4ccccc34)c2)cc(OC)c1OC	TMEM16A inh 100 | TMEM16A reconf 22% | HEK293 Ca mobil inactive | Parental YFP cnt inactive | ClC-1 rat inh inactive
COc1cc(-c2nc(S(=O)(=O)c3ccccc3)c(N3CCOCC3)o2)cc(OC)c1OC	TMEM16A inh 100 | TMEM16A reconf inactive | HEK293 Ca mobil inactive | Parental YFP cnt inactive | ClC-1 rat inh inactive
Cc1ccc(S(=O)(=O)Cc2ccc(C(=O)OCc3ccccc3)cc2)cc1	TMEM16A inh 25 | TMEM16A reconf 44% | HEK293 Ca mobil inactive | Parental YFP cnt inactive | ClC-1 rat inh inactive
O=C(/C=C/NNC(=O)c1ccccc1)c1ccccc1	SR-BI HDL uptake inconclusive
CC(=O)Nc1cccc(NC(=O)CSc2ncc(-c3ccc(Cl)cc3)n2Cc2ccco2)c1	TMEM16A inh 100 | TMEM16A reconf 32% | HEK293 Ca mobil inactive | Parental YFP cnt inactive | ClC-1 rat inh inactive
CCN(CC)S(=O)(=O)c1cccc(-c2nnc(-c3ccc(C)cc3)o2)c1	none
Cc1sc2ncn(CC(=O)OCC(=O)NC(C)(C)C)c(=O)c2c1C	none (no result: ANO1 activ) | TMEM16A reconf inactive | HEK293 Ca mobil inactive | Parental YFP cnt inactive | ClC-1 rat inh inactive
CCN(c1ccccc1)S(=O)(=O)c1ccc(Oc2ccccc2)c(N)c1	none (no result: FID counter, TMEM16A inh, Kir21 block)
C/C(O)=c1/ccc2cccc3nc(C)nc1c23	none | TMEM16A reconf inactive | HEK293 Ca mobil 102% | Parental YFP cnt inactive | ClC-1 rat inh inactive
Cc1ccc(C2(C)NC(=O)N(CC(=O)NC3CCCCC3)C2=O)cc1 (stereo unspecified)	none (no result: FID counter, TMEM16A inh, Kir21 block)
Cc1cc(NNC(=O)c2cccc(C(F)(F)F)c2)nc2c1c(C)nn2C	TMEM16A inh 25 | TMEM16A reconf inactive | HEK293 Ca mobil inactive | Parental YFP cnt inactive | ClC-1 rat inh inactive
